In the EternaBench riboswitch data:

Tested on: MS2 coat protein
Assay: apparent Kd, MS2 coat protein; higher = weaker binding; RNA-MaP array; FMN 200 µM where present
Summary of the method: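 In 100 mM Tris-HCl pH 7.5, 80 mM KCl, 4 mM MgCl2, BSA, DTT, yeast tRNA and Tween-20, SNAP-549-labelled MS2 coat protein was titrated from 0.7 or 1.5 nM, doubling to 3 µM, over designs transcribed by stalled E. coli RNA polymerase on Illumina sequencing-chip clusters. This was done first without ligand, then with ligand held constant. After green signal was normalised to red-channel RNA signal and control-cluster median Fmax, the apparent Kd was taken as the median of filtered per-cluster binding-curve fits.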

[1] = designed as: ON switch for flavin mononucleotide, no ligand
[2] = ligand present: flavin mononucleotide, designed as: ON switch for flavin mononucleotide
[3] = designed as: OFF switch for flavin mononucleotide, no ligand
[4] = ligand present: flavin mononucleotide, designed as: OFF switch for flavin mononucleotide

Sequence | apparent Kd [1] [nM] | apparent Kd [2] [nM] | apparent Kd [3] [nM] | apparent Kd [4] [nM]
AUUUAUGGCCAGAAGGACAUGAGGAUCACCCAUGUAGGAUAUGGACGAUUUUGCUUGGCGGUUCGUUUAGGAAGCACCGGUGGU | 23.8 | 7.18 | – | –
AUUUCAGUCAGAGGAUAUUGUUUAUCUCUAUUGCAAGAAGGCUGAUCUUACUACCCACUUAUGAAACAUGAGGAUCACCCAUGU | 20.8 | 16.8 | – | –
AUUUGCGAAUCAGGAUAUGGACCAGCACAUGAGGAUCACCCAUGUCUGCCGGCGAGCCGGCUAGGCCAGAAGGGAUGUGCUCAA | 87 | 18.2 | – | –
AUUUUGUCAGGAUAUGAGUAGUAGGAUGAGAGUGCUACUACUUAGAAGGGACAUGAGGAUCACCCAUGUCUUCC | – | – | 14.2 | 16.7
CAAAAGCUAGGAUAUGCCAAUUGUUCCUUAAGUCAAAAUAAACAUGAGGAUCACCCAUGUAGAAGGAGCCCAAC | – | – | 35.9 | 19.8
CAAAUCUGAGGAUAUCGAUAUUUGUACAUGAGGAUCACCCAUGUCCUAUUUAUAAAAUCCCGAGAAGGCAGUGUAU | – | – | 14.6 | 22.9
CAAAUUUGGUAAGGAUAUCCCACAUUAUUCUGACCCGUGCAAGCUACAUGAGGAUCACCCAUGUGGGAGAAGGUGCGUUAAAGA | – | – | 63 | 79
CAAUUCCGAGGAUAUACAUGAGGAUCACCCAUGUCGGGCCUCAGCGUUUAGCGCCUCAGUAGAAGGCGGGUUUC | – | – | 28.3 | 34.8
CAAUUUUGGAGUUCGUAUCGAUACAUGAGGAUCACCCAUGUAAAGGAUAUGAUCUAGUUUUUAGAUCAGAAGGUUACAUAGGCG | – | – | 54.9 | 25.8
CACAAAUGGCAGAAGGGACGGACGAUAGUGUAGUCAGGAUAUGCAAAUAGGUAUGGACAUGAGGAUCACCCAUGUCCGUCCUUU | – | 5.27 | – | –
CACAGGGCAGGAUAUACGAACAUGUCGCCAGAUGUCAUGGUACAUGAGGAUCACCCAUGUAGAAGGGCGUUGAU | – | – | 50.5 | 52.8
CACAUUUUAACAGGAUAUGUAUGGUUGCUUAUUAUUGCAUAUUCAAUUAUUACAGAAGGGUUAUACAUGAGGAUCACCCAUGUG | 21 | 15.5 | – | –
CACCAGCGAGGAUAUACACGUGGUCUCCACUCCCGGUGGUAACAUGAGGAUCACCCAUGUAGAAGGCGCAACAU | – | – | 42 | 220
CACCGCGACAACGCGGUGUCACAUGAGGAUCACCCAUGUUCACAGGAUAUGCGAUAGCCAACGAAGCAGAAGGGUGAUUACUUA | 41.1 | 111 | – | –
CACUCACAUGAGGAUCACCCAUGUCCUAGCAGGUCAGGAUAUAGCUCGGAUGCGUUGAGGCUAGAAGGGACAGGUU | 116 | 68.5 | – | –
CAGAAGUCAGGAUAUCCUGCUCGUCACUUGCGUGAUGAGUAGGAGAAGGGACAUGAGGAUCACCCAUGUAAAGC | – | – | 53.8 | 65.2
CAGACCGGCGCAGGAUAUGUCGACAUGAGGAUCACCCAUGUAAGCCUUGUCUGGUCCGGUGUGUGACAGAAGGGUGUCGGCCAA | – | – | 29.5 | 21.9
CAGAGUAAAGGAUAUACAUGAGGAUCACCCAUGUUUAGACCGACGACACGUCCUAGUUGUAGAAGGUUAUUUUG | – | – | 82.2 | 68.7
CAGAGUUGGUAAGGAUAUCCCACAUUAUUCUGACCCGUGCAAGCUACAUGAGGAUCACCCAUGUGGGAGAAGGUGCGUUAAAGA | – | – | 39 | 35
CAGCAUAAGUAGAAGGCUAUAUAUUUAAUUAUAUAAGGAUAUACAUGAGGAUCACCCAUGUGUUCCAGCUGAAUAAUAAUAUAU | – | – | 5.49 | 5.82
CAGCGAUAGCUGAAUGGUACAUGGGAGGAUAUGGGUUGACAUGAGGAUCACCCAUGUAAAUAAUACUAGAAGGCCCAUGUACCU | 191 | 9.38 | – | –

Sequence | apparent Kd [1] [nM] | apparent Kd [2] [nM] | apparent Kd [3] [nM] | apparent Kd [4] [nM]
CAGCGAUAGCUGAAUGGUACAUGGGAGGAUAUGGGUUGAUACAUGAGGAUCACCCAUGUUUAAUACUAGAAGGCCCAUGUACCU | 316 | 11 | – | –
CAGCGGGCAGGAUAUGCACCUUGAGACAAAUGUCUGUCCGGACAUGAGGAUCACCCAUGUAGAAGGGCCACGGA | – | – | 55.4 | 44.5
CAGGACCUUGAGGAUAUGUGACGAUUAUCGUUCAUAGAAGGUAAGACAUGAGGAUCACCCAUGUCCUGGCAUAA | – | – | 15.1 | 15.1
CAGGAUAGAGGAUAUACAUAGAUACAGAUUCAUAUAAUCCUACAUGAGGAUCACCCAUGUAGAAGGCUAUCCUG | – | – | 15 | 46.4
CAGGAUAGAGGAUAUACGUAGAUACAGAUUCAUGUAAUCCUACAUGAGGAUCACCCAUGUAGAAGGCUAUCCUG | – | – | 18 | 113
CAGGAUCAAGGAUAUCAUCGACGGAACAUGAGGAUCACCCAUGUGAUUGUGCUCUCCUUGUGAGAAGGUGGCGAAU | – | – | 38.5 | 36.7
CAGGUAGACUGAGGAUAUACAAAGACCUAGUUUAUCUAGGUCAACAUCACAUGAGGAUCACCCAUGUAGAAGGCAGUCUGCCUG | – | – | 15.4 | 24.7
CAGGUAGACUGAGGAUAUACAAUAAAGACCUAGUCUAUCUAGGUCAUCACAUGAGGAUCACCCAUGUAGAAGGCAGUCUGCCUG | – | – | 18.5 | 38.2
CAGGUAGACUGAGGAUAUACACUAAACAGCUAGUCUAUCUAGCUGCUCACAUGAGGAUCACCCAUGUAGAAGGCAGUCUGCCUG | – | – | 17.2 | 39.3
CAGGUAGACUGAGGAUAUACACUAAACAGCUAGUCUAUCUAGCUGGUCACAUGAGGAUCACCCAUGUAGAAGGCAGUCUGCCUG | – | – | 17.8 | 35.9
CAGGUAGACUGAGGAUAUACAUCUCUGGGCAAACCAGAGUAAAAUUCGACAUGAGGAUCACCCAUGUAGAAGGCAGUCUGCCUG | – | – | 17 | 24.1
CAGUACUGAGGAUAUACAUGAGGAUCACCCAUGUGCUUUAGCUAGGAUACUAGCACUAGUAGAAGGCAGUACUG | – | – | 13.9 | 23.6
CAGUACUGAGGAUAUACAUGAGGAUCACCCAUGUGUUCCAGCUAGGAAACUAGCACUUGUAGAAGGCAGUACUG | – | – | 24.6 | 267
CAGUACUGAGGAUAUACAUGAGGAUCACCCAUGUUUUCCAGCUAGGAUACUAGCAAAUGUAGAAGGCAGUACUG | – | – | 25.1 | 249
CAGUAGAUCCGAGGAUAUACAAUCCGGAAACGGUACAUGAGGAUCACCCAUGUAGAAGGCGGAUCUACAGGUACUAAAGUACCA | – | – | 5.77 | 7.65
CAUACACAUGAGGAUCACCCAUGUGAGGAUAUGAAUACGUUGUCCGUAGGCGACGUGAUCAGAAGGCGCUUGGU | – | – | 45.4 | 61.8
CAUACACAUGAGGAUCACCCAUGUGAGGAUAUGCGUACGUUGUCCGUAGGCGACGUGCGCAGAAGGCGCUUGGU | – | – | 57.1 | 68.6
CAUCAGGUACGAGGAUAUCCGCGAUCUCUUCGAGGAGAAGGCGUACAUGAGGAUCACCCAUGUGGGCGAGGCAGACGAAGUCUG | – | – | 96.3 | 60.9
CAUGAGGUAGGAUAUACGAUAAUAUAGGGUAGAUAUAUAACACAUGAGGAUCACCCAUGUAGAAGGACCAGUAG | – | – | 31.2 | 57.2
CAUGCACAUGAGGAUCACCCAUGUCAGGAUAUCUAUCAUAGCAUCGAAAGAUGCGGGUAGAGAAGGGACAACCC | – | – | 16.2 | 16.4
CAUGGAACAUAGGAUAUCUCGCGGCUAGGCUGCAGAGAAGGAUGUACAUGAGGAUCACCCAUGUAUGAUCCAAU | – | – | 18.9 | 28.2
